TAAR1 agonist: agonists of human TAAR1 | Q96RJ0 | CHO RD-HGA16 TAAR1, Fluo-8 calcium fluorescence; vehicle wells 0%, saturating PEA agonist 100% | activation, % at 3 µM | 360,000 tested, 0.99% active | AID 624467;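 active = activation above the mean activation of all test compounds in the run plus 3 SD, cut at about 38% in these data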
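Benchmarks: low control DMSO, high control PEA (EC100); System: CHO RD-HGA16 cells carrying human TAAR1 plus Gα16; Detection: Fluo-8 fluorescence, 5 s baseline then 140 s kinetic read; Schedule: 17-24 h plating, Fluo-8 75 min 37 °C, 30 min RT; Read-out basis: % activation from peak over basal fluorescence ratio, DMSO-to-PEA scaled.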
CHO parental Ca: signal in parental CHO cells, OX1R antagonist counter-screen. 330,000 tested, 0.63% active. inhibition, % at 5.6 µM. parental CHO-K1, ATP-induced calcium, Fluo-8 fluorescence;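 active = inhibition above that plate's mean sample inhibition plus 3 SD, cut at about 26% in these data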
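Test system: parental CHO cells; detection: calcium-sensitive Fluo-8 fluorescence; evaluation: percent inhibition of calcium signal; also added: ATP as calcium-mobilizing challenge; repeats: one well per compound; control set: ATP-challenged DMSO wells low, unchallenged DMSO wells high; compound: single nominal dose of 5.6 µM per compound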
OX1R antag-1: OX1R (human) antagonism | O43613 | OX1R-expressing cells, FRET antagonist read-out | inhibition, % at 6.6 µM | 330,000 tested, 1.8% active | AID 485270; in the data active = inhibition mostly above about 38%, no sharp cut-off; inactive = mostly below about 40%
Target sequence (O43613 whole entry, looked up): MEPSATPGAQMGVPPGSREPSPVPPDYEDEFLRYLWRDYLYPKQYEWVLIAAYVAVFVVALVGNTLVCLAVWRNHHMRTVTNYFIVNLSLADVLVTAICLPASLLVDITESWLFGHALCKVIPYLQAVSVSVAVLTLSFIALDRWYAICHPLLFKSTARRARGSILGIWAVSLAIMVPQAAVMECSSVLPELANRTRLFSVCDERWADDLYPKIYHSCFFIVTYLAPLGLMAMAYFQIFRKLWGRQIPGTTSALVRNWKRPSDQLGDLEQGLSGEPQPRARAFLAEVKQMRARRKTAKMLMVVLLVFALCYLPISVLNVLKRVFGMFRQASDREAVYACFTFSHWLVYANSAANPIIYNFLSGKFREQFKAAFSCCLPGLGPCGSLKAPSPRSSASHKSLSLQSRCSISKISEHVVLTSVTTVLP
GPR7 antagonist: blocks human GPR7 receptor signaling; GPR7-expressing cells, fluorescence antagonist assay; P48145; 290,000 tested, 1.1% active; AID 1861; inhibition, % at 4.4 µM; in the data active = inhibition above about 16%, passing the limit was not always enough;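 also: cells stimulated with the agonist NPW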
TAAR1 antagonist: human TAAR1 antagonism; 360,000 tested, 1.5% active; Q96RJ0; AID 624466; CHO RD-HGA16 TAAR1, Fluo-8 calcium fluorescence, antagonist; inhibition, % at 3 µM;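 active = inhibition above a per-plate cutoff, the mean inhibition of test compounds on that plate plus 3 SD, cut at about 49% in these data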
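Assay system: CHO-derived RD-HGA16 cells stably expressing human TAAR1 plus Gα16. Timing: 140 s kinetic read after compound, 140 s after agonist. Technique: kinetic Fluo-8 calcium fluorescence measurement. Measure: % inhibition of agonist calcium response.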
OX1R antag-2: blocks the human orexin 1 receptor; O43613; CHO/OX1R cells, Fluo-8 calcium fluorescence, orexin A; inhibition, % at 5 µM; 330,000 tested, 0.43% active;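 active = inhibition above its plate's threshold, mean inhibition of all tested compounds on the plate plus 3 SD, cut at about 37% in these data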
OX1R Fluo8 conf: confirmation of human orexin 1 receptor antagonists; shares compounds with OX1R antag-2; CHO/OX1R cells, orexin A calcium Fluo-8 fluorescence; 1,100 tested, 38% active; inhibition, % at 5 µM; in the data active = inhibition above about 29%
CHO Ca counter: counter-screen: parental CHO calcium response change, triplicate | 1,100 tested, 9.3% active | parental CHO-K1, ATP-induced calcium, Fluo-8 fluorescence | inhibition, % at 5.6 µM | shares compounds with OX1R antag-2 | AID 492965;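 active = inhibition above a per-plate limit, the mean inhibition of that plate's test compounds plus 3 SD, cut at about 25% in these data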
OX1R HTRF confirm: OX1R (human) antagonism, HTRF confirmed. OX1R-expressing cells, HTRF antagonist assay. 1,800 tested, 49% active. shares compounds with OX1R antag-1. inhibition, % at 6.6 µM; in the data active = inhibition above about 55%;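 also: CHO cells expressing OX1R stimulated with orexin A at about EC80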
CHO-K1 HTRF cnt: counter-screen for OX1R antagonists: effect in parental CHO-K1 cells; shares compounds with OX1R antag-1; HTRF counterscreen; inhibition, % at 6.6 µM; 1,800 tested, 48% active; AID 493232; in the data active = inhibition above about 17%
Numbers stand for hits; . = inactive; / = not tested or not shown. Rows were chosen to be rich in hits. Some 4.6% of all compounds tested hit in one or more screens of this group.

SMILES | TAAR1 agonist | CHO parental Ca | OX1R antag-1 | GPR7 antagonist | TAAR1 antagonist | OX1R antag-2 | OX1R Fluo8 conf | CHO Ca counter | others
CN(Cc1ccccc1)C(=O)c1[nH]cnc1C(=O)N[C@@H](Cc1ccccc1)C(=O)OC(C)(C)C | . | . | 76.8 | . | . | . | 42.8 | . | OX1R HTRF confirm=77.2;CHO-K1 HTRF cnt=.
Cc1cc(N2CCN(C(C(=O)NC3CCCC3)C(C)(C)C)CC2)c2ccccc2n1 (configuration not stated) | . | / | / | / | . | / | / | /
CCNS(=O)(=O)c1ccc(CCC(=O)Nc2ccccc2C(=O)OC)cc1 | . | . | . | . | . | . | / | /
CN1CCc2ccccc2C1C1CCNCC1 (configuration not stated) | . | . | . | . | . | . | / | /
Cc1cc(C)nc(SCC(=O)N/N=C/c2cccs2)n1 | . | . | . | . | . | . | / | /
COc1ccc(CCC(=O)NCc2ccccc2OC)cc1 | . | . | . | . | . | . | . | .
COc1ccc(S(=O)(=O)Nc2ccc(S(=O)(=O)N3CCCCC3)cc2)cc1 | . | . | . | . | . | . | . | .
CC1CCCC(C)N1C(=O)COC(=O)CSc1ccc(C(N)=O)cc1[N+](=O)[O-] (configuration not stated) | . | . | . | / | . | . | / | /
Cc1cc(NS(=O)(=O)c2ccc(NC(=O)CN3C(=O)NC(C)(c4ccccc4)C3=O)cc2)nc(C)n1 (configuration not stated) | . | . | . | / | . | . | . | .
Cc1[nH]c2ccccc2c1SCC(=O)O | . | . | . | . | . | . | / | /
O=C1CCCC(O)=C1N=Nc1cccc(S(=O)(=O)N2CCOCC2)c1 | . | . | . | . | . | . | / | /
O=C(Nc1ccccc1)Nc1nc(-c2ccc(Cl)cc2)cs1 | . | . | . | . | . | . | / | /
CCC(=O)N1CCCC1(C)C(=O)Nc1cccc(Oc2ccccc2)c1 (configuration not stated) | . | / | / | / | . | / | / | /
Cc1cc(NC(=O)CN(C)CC(=O)Nc2ccc(Cl)c(C(F)(F)F)c2)no1 | 41 | . | . | / | . | 40 | . | .
Cc1ccsc1/C=N/NC(=O)c1ccncc1 | . | . | . | . | . | . | / | /
O=C(CSc1ccc2ccccc2c1Br)Nc1cccc(S(=O)(=O)NC2=NCCCCC2)c1 | . | . | . | . | . | . | . | .
Cc1[nH]c(=O)[nH]c(=O)c1S(=O)(=O)N1CCCC(C(=O)NCCc2ccc(Cl)cc2)C1 (configuration not stated) | / | . | . | . | / | . | . | .
COc1ccc2c(c1)[nH]c(=O)c1sc3ccccc3c12 | / | . | 71.4 | . | / | . | 39.0 | . | OX1R HTRF confirm=92.3;CHO-K1 HTRF cnt=.
CCCc1ccc(C2C3=C(CC(C)(C)CC3=O)NC3=C2C(=O)c2ccccc23)cc1 (configuration not stated) | . | . | . | . | . | 66 | . | .
COc1ccc(C2NC3=C(CCC3)C3(C#N)C4(N=C(N)C23C#N)OCCO4)cc1 (configuration not stated) | . | . | . | . | . | . | . | .
COc1ccc(NC(=O)CSCc2cc(=O)n3nc(C4CC4)sc3n2)cc1 | . | . | . | . | . | . | / | /
O=C(COC(=O)c1ccc(Sc2ccccc2)c([N+](=O)[O-])c1)NC1CCS(=O)(=O)C1 (configuration not stated) | . | . | . | . | . | . | / | /
Cc1ccc(S(=O)(=O)N(C)c2ccc(OC(=O)c3cccs3)cc2)cc1 | . | . | . | / | . | . | . | .
Cc1cc2nn(-c3ccccc3)nc2cc1NC(=O)c1cccs1 | . | . | 79.5 | . | . | 61.2 | . | . | OX1R HTRF confirm=69.7;CHO-K1 HTRF cnt=18.5
COc1ccc(-c2cn[nH]c2-c2ccc(OCc3ccc([N+](=O)[O-])cc3)cc2O)cc1OC | . | . | . | . | . | . | / | /
COc1ccc(/C=N/Nc2snc(SC)c2C#N)cc1OC | . | . | 108.7 | . | . | 74.0 | 52.7 | . | OX1R HTRF confirm=96.3;CHO-K1 HTRF cnt=17.4
